Experimental data pooled from the literature.
Protocols differ between the studies behind these lines.
Target: Aurora kinase C (AURKC, Homo sapiens, UniProt Q9UQB9)
One construct used (Q9UQB9 1-309): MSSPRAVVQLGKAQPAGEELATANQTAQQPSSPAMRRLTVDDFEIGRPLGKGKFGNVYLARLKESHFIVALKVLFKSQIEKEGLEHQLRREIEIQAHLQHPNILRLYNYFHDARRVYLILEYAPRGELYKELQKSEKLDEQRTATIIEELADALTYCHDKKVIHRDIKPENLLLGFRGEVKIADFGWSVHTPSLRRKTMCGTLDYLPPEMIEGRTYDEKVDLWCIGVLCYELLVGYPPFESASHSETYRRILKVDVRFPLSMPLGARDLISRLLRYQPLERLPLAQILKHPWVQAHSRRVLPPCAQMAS

Compound	read-out	action	technique	concentration	quantity	result
C[C@]1(O)CCCN(c2nc(Nc3ccc(S(=O)(=O)N[C@H]4CC[C@H](CN5CCN(c6ccc(C7CCC(=O)NC7=O)cc6F)CC5)CC4)cc3F)ncc2C(F)(F)F)C1 (stereo partly shown)	binding	–	competition with immobilised ligand	1 µM	remaining binding	97%
C1=C/COCc2cc(ccc2OCCN2CCCC2)Nc2nccc(n2)-c2cccc(c2)COC/1	binding	–	–	0.1 µM	remaining binding	96%
CC#CC(=O)N1CCC[C@H]1c1nc(-c2ccc(C(=O)Nc3ccccn3)cc2)c2c(N)nccn12	enzyme activity	inhibitor	–	1 µM	inhibition	18%
CNS(=O)(=O)c1ccc(Nc2ncc(C(F)(F)F)c(N3CCC[C@](C)(O)C3)n2)c(C)c1	binding	–	competition with immobilised ligand	1 µM	remaining binding	37%
COc1ccc2[nH]c3c4[nH]c5ccc(OC)cc5c4c4c(c3c2c1)C(=O)NC4=O	binding	–	competition with immobilised ligand	1 µM	remaining binding	17%
CCCCC(=O)Nc1ccc(-c2ccc3ncn(CCC)c(=O)c3c2)cn1	binding	–	competition with immobilised ligand	0.5 µM	remaining binding	83%
COc1ccc2oc(-c3ccc4nc(N)oc4c3)c/c(=N\c3ccccc3NC(=O)CCN)c2c1	binding	–	–	1 µM	remaining binding	106%
CC(C)S(=O)(=O)c1ccc2nccc(Nc3ccc4sc(C5CCCC5)nc4c3)c2c1	enzyme activity	inhibitor	–	1 µM	activity vs control	101%
CO[C@@H]1[C@H](N(C)C(=O)c2ccccc2)C[C@H]2O[C@]1(C)n1c3ccccc3c3c4c(c5c6ccccc6n2c5c31)C(=O)NC4	enzyme activity	inhibitor	–	1 µM	inhibition	99%
Cc1ccc(NC(=O)c2ccnc(C(F)(F)F)c2)cc1-c1cc(OCCO)nc(N2CCOCC2)c1	binding	–	competition with immobilised ligand	1 µM	remaining binding	83%
